In ChEMBL document CHEMBL4834419 (J Med Chem, 2021):

How the values were obtained:
[1] = target: T1, Retinoic acid receptor alpha (Homo sapiens) (UniProt P10276); assay: Agonist activity against human RARalpha in human HEK293T cells co-expressing pFR/pRL-Luc assessed as receptor activation at 10 uM incubated for 14 to 16 hrs by hybrid reporter gene assay relative to bexarotene; type: cell-based; conditions: filed as agonist, time 14-16 hrs
T1 sequence (whole entry): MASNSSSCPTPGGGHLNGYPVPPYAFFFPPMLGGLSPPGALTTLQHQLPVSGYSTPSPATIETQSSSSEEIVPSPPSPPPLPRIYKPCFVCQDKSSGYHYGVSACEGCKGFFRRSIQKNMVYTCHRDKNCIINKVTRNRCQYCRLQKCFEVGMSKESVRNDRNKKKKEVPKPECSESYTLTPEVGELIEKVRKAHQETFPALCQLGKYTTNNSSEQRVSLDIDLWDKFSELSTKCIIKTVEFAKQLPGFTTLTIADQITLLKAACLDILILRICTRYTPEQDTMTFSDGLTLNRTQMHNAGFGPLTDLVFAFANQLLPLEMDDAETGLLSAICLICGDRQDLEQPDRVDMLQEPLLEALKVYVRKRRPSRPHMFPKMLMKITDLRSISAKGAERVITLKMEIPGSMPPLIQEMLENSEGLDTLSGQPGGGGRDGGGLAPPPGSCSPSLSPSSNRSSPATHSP
How it was run: (§1)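 Gal4 hybrid reporter assay in HEK293T cells, seeded 24 h before transfection (Lipofectamine LTX, Opti-MEM) with pFR-Luc, pRL-SV40 and pFA-CMV plasmid carrying the hinge region and LBD of the human receptor. After 5 h, compound added in 0.1% DMSO, with 0.1% DMSO alone as untreated control. Dual-Glo luciferase read after 14−16 h; firefly/renilla normalized; duplicates, ≥2 independent experiments.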

[2] = target: T2, Bile acid receptor (Homo sapiens) (UniProt Q96RI1); assay: Agonist activity against human FXR in human HEK293T cells co-expressing pFR/pRL-Luc assessed as receptor activation at 10 uM incubated for 14 to 16 hrs by hybrid reporter gene assay relative to bexarotene; type: cell-based; conditions: filed as agonist, time 14-16 hrs; how it was run: as §1
T2 sequence (whole entry): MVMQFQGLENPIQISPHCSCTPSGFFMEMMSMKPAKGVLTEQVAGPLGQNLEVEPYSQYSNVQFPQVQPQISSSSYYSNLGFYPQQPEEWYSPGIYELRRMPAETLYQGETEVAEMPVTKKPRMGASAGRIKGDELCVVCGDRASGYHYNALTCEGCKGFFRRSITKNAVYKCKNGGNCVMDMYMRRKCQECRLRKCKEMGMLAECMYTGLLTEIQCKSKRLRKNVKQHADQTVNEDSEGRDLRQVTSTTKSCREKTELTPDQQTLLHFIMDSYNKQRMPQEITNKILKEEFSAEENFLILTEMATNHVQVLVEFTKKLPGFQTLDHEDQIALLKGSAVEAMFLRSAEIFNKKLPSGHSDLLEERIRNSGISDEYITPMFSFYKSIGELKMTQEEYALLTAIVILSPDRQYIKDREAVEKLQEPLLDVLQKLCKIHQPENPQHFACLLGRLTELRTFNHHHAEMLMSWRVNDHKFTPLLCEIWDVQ

[3] = target: T3, Retinoic acid receptor RXR-gamma (Homo sapiens) (UniProt P48443); assay: Agonist activity against human RXRgamma in human HEK293T cells co-expressing pFR/pRL-Luc assessed as receptor activation at 10 uM incubated for 14 to 16 hrs by hybrid reporter gene assay relative to bexarotene; type: cell-based; conditions: filed as agonist, time 14-16 hrs; how it was run: as §1
T3 sequence (whole entry): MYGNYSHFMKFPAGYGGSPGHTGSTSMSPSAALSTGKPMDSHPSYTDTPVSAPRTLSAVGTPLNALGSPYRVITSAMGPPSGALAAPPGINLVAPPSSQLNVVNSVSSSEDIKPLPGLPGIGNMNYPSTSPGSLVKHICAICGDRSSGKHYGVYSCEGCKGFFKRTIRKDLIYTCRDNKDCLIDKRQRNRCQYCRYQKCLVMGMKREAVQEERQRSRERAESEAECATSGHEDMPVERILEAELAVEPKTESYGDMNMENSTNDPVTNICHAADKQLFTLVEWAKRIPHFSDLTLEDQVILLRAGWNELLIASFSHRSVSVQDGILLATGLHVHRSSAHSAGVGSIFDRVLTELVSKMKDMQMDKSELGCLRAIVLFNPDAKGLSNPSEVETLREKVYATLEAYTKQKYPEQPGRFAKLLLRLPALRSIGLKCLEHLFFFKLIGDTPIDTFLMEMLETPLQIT

[4] = target: T4, Peroxisome proliferator-activated receptor alpha (Homo sapiens) (UniProt Q07869); assay: Agonist activity against human PPARalpha in human HEK293T cells co-expressing pFR/pRL-Luc assessed as receptor activation at 10 uM incubated for 14 to 16 hrs by hybrid reporter gene assay relative to bexarotene; type: cell-based; conditions: filed as agonist, time 14-16 hrs; how it was run: as §1
T4 sequence (whole entry): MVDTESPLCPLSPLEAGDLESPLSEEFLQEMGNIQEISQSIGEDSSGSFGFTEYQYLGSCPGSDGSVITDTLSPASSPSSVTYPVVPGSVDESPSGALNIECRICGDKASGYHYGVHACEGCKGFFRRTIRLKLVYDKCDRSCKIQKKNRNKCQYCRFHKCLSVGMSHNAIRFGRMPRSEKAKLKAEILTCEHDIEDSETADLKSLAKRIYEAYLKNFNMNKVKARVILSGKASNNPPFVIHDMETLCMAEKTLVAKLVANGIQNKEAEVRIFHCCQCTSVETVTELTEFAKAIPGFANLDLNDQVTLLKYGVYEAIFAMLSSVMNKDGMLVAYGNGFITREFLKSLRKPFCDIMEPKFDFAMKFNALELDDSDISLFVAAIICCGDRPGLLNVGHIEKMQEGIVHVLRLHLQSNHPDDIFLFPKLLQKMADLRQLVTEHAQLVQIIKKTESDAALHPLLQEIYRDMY

[5] = Cmax in mouse at 10 mg/kg, po; type: ADME, organism-based; set-up: route oral, dose 10 mg/kg; conditions: in vivo
How it was run: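 Mice, n = 3, received a single oral dose of 10 mg/kg in water with 1% hydroxypropyl methylcellulose/Tween 80 (99:1). Tail-vein blood was drawn at 30 and 60 min and tissue collected at 3 h. Compound was quantified by LC−MS and PK derived by noncompartmental analysis.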

[6] = target: T5, Retinoic acid receptor RXR-gamma (Homo sapiens, UniProt P48443); assay: Agonist activity at human RXRgamma transfected in human HEK293T cells co-expressing pFR/pRL-Luc incubated for 14 to 16 hrs by hybrid reporter gene assay; type: cell-based
T5 sequence (P48443 whole entry): T3 sequence (whole entry)

For `O=C(O)CCCc1cc(-c2cc(Cl)cc(Cl)c2)n(-c2ccccc2)n1`, the Activity [1] was 1%, the Activity [2] was 1% and the Activity [3] was 27%. For the same compound, the Activity [4] was 2%, the Cmax [5] was 35000 ng/mL and the EC50 [6] was 1600 nM.
